# An excerpt weighted towards active compounds, which were near 2.6% of everything screened.
# FN deposition inh: fibronectin deposition inhibition. AH1F fibroblasts, Alexa488-fibronectin deposition fluorescence, overnight. inhibition, % at 12.6 µM. hit rate 0.086% among 350,000;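 active means mean inhibition across replicates of 30% or more, regardless of how many single replicates reach that level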;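 further: positive control wells lacked labelled fibronectin entirely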
#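 Material: AH1F fibroblast monolayer depositing Alexa488-labelled fibronectin into matrix | Input: 10000 AH1F cells/well | Medium: DMEM plus 2% serum, read in PBS | Reagent: Alexa488-fibronectin, 24 nM final in well | Compound dosing: One dose per compound, pinned | Schedule: 1 h adhesion, overnight exposure | Measured by: Fluorescence at 485 nm excitation, 525 nm emission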
# S100A4 inh HTS: inhibitors of human S100A4 binding to myosin IIA peptide; S100A4/TAMRA-MyoIIA peptide fluorescence polarization; inhibition, % at 10.7 µM; hit rate 0.14% among 360,000; AID 652163;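 active means mean inhibition of at least 70% across replicates, with every replicate also reaching that level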
# Target sequence (P26447 whole entry, looked up): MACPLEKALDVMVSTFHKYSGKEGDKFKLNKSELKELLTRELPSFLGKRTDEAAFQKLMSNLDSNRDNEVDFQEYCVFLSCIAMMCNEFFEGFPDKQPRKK
#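 Test system: S100A4 monomer protein; Medium: HEPES pH 7.2 with CaCl2, KCl, NaCl, DTT, Triton; Probe or stimulus: TAMRA-labelled myosin IIA heavy-chain peptide probe, 5 nM; Doses: one dose per compound; Times: polarization read 5 min after assay mix addition, stable 5–60 min; Benchmarks: neutral control DMSO, positive control TFP.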
# miR-122 sensor: miR-122 inhibition in Huh7 cells | activation (reporter increase), % at 12.5 µM | Huh7 miR-122 Renilla luciferase sensor, 48 h; neutral wells = 0, positive control = 100 | AID 602342 | hit rate 0.3% among 340,000;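 active means mean replicate activation score at least 90 and every replicate individually at or above 90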;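 further: higher luciferase means less miR-122 activity so hits act as miR-122 inhibitors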
# Ecoli rRNA inh: selective bacterial rRNA inhibition in E. coli; E. coli WT GFP vs humanized-ribosome RFP mutants, fluorescence, 24 h; active compounds read low; DMSO median 0, no signal -100; GFP signal change (wild-type ribosome), % (no concentration beside the values); hit rate 1.6% among 350,000;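 active means significant combined selectivity score with lowered wild-type GFP, culture density cut under 30%, mutant RFP and density less affected; inactive means any of these conditions unmet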
# HIV Env fusion: inhibitors of HIV Env-mediated cell fusion. HeLa-JRFL Env/CEM21 cell fusion, luciferase. inhibition, % at 12.3 µM. hit rate 1.1% among 360,000. AID 651610;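 active means mean replicate inhibition score of at least 50 and every replicate individually at or above 50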;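 further: 0% = plate neutral controls and 100% = maraviroc near 300 nM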
# Vif imaging: inhibitors of HIV Vif | HEK293T cells, Vif self-association by quenched fluorescence, imaging, 24 h | hit rate 0.35% among 340,000 | inhibition, % at 7.49 µM | AID 602346; in the data active means inhibition above about 50%, passing the limit was not always enough
# Active calls of the source: *; . = no result given; [ ] = dose if it differs, or a comment.
SMILES,FN deposition inh,S100A4 inh HTS,miR-122 sensor,Ecoli rRNA inh,HIV Env fusion,Vif imaging
CN(C(=O)c1ccc2c(c1)OCO2)C1(C(=O)NC2CCCC2)CCCCC1,13,.,-2,.,-36,-1
O/N=C(/c1ccccc1)c1cc2cc(Br)cc(Br)c2o1,-6,-4,2,-23*,0,-3
COC(=O)c1cc(-c2cccs2)nn1-c1ccccc1,1,4,.,-29*,10,-1
CC(=O)N1CC2(C1)[C@@H](c1ccccc1)[C@@H](CO)N2C(=O)c1ccncc1,.,-11,.,5,.,.
O=C(N/N=C/c1c[nH]c2ccccc12)C1CC1c1ccccc1 (stereo not given),0,5,.,-28*,.,-10
Cc1cccc(S(=O)(=O)NC(=O)C2(C)CCN2C(=O)c2ccccc2CCc2ccccc2)c1 (stereo not given),-1,1,-8,-50*,8,0
C[C@H]1CN([C@@H](C)CO)C(=O)c2cc(NS(=O)(=O)c3cccs3)ccc2O[C@H]1CN(C)Cc1ccc(C(=O)O)cc1,-7,16,-3[16.7 µM],-1,12[16.7 µM],.
CCC(C(=O)Nc1cccc(OC)c1)n1nc(C)c2c(C)n(-c3ccccc3)nc2c1=O (stereo not given),5,-5,2,-1,12,1
N#CC1=C2SCC(O)(c3ccccc3)N2C(=O)CC1c1cccs1 (stereo not given),.,1,54,-37*,.,0
CCC(=O)N(C)C[C@H]1Oc2ncc(/C=C/c3ccccc3)cc2C(=O)N([C@@H](C)CO)C[C@H]1C,12,-5,-5[16.7 µM],1,-26[16.7 µM],.
O=C(Cc1nc2ccccc2[nH]1)c1cccc([N+](=O)[O-])c1,-5,-9,9,10,73*,-12
O=C(C[C@H]1CC[C@H](NC(=O)C2CCOCC2)[C@H](CO)O1)NCc1ccncc1,.,5,.,0,.,.
CC(C)(C)c1cc(OC(=O)C2CCCC2)ccc1O,-1,2,-4,14,6,0
CN1c2ccccc2C(C)(C)[C@]12C=Cc1cc(O)ccc1O2,.,.,.,.,.,74*
CNC[C@H]1Oc2ccc(NC(=O)Cc3ccccc3)cc2C(=O)N([C@H](C)CO)C[C@H]1C,1,-38,0[16.7 µM],7,7[16.7 µM],.
Cc1ccc(/C=N/NC(=O)C2(C)CC2(Br)Br)cc1 (stereo not given),7,-3,.,-7,5,7
C=C(Cl)COc1ccc2c(CC)cc(=O)oc2c1,.,-1,1,-24*,.,14
CNC[C@H]1Oc2ccc(N)cc2C(=O)N([C@H](C)CO)C[C@@H]1C,.,-6,1[16.7 µM],.,-5[16.7 µM],.
Cc1cc(C)cc(NC(=O)Nc2cc(S(=O)(=O)N(C)C)ccc2C)c1,4,-5,12,-23*,16,-9
S=C(NCc1ccco1)Nc1ccc(Cl)cc1Cl,2,-4,.,-15,7,-3
COc1cc(C)ccc1S(=O)(=O)N1CCN(C23CC4CC(CC(C4)C2)C3)CC1,.,-1,6,-32*,.,8
O=C(Nc1ccc(F)cc1)Nc1ccc2c(c1)[C@H]1C[C@@H](CC(=O)N3CCCCC3)O[C@H](CO)[C@H]1O2,-2,.,-1[16.7 µM],-5,83*[16.7 µM],.
C[C@H]1CC=CC[C@H](c2ccccc2)NC(=O)[C@H](Cc2ccccc2)N(C)C(=O)c2ccccc2O1 (mixture of isomers),-10,.,.,-7,.,.
C[C@H](CO)N1C[C@H](C)[C@H](CN(C)C(=O)N[C@H](C)c2ccccc2)OCc2ccccc2-c2c(n(C)c3ccccc23)C1=O,-2,-3,-5,-7,75*,0
Cc1ccc(NS(=O)(=O)c2cc(C(=O)Nc3cccc([N+](=O)[O-])c3)ccc2C)cc1,-3,-1,131*,-1,.,3
OC(CNCc1ccccc1Cl)COc1ccc(F)cc1 (stereo not given),-5,-10,.,0,-2,65*
COc1ccc(S(=O)(=O)Nc2ccc3c(c2)CC(=O)N([C@@H](C)CO)C[C@H](C)[C@H](CN(C)S(=O)(=O)c2ccc(F)cc2)O3)cc1,.,.,-8[16.7 µM],-1,66*[16.7 µM],.
COc1ccc2c3c(n(C)c2c1)[C@H](CO)N(C(=O)Nc1cccc(F)c1)CC31CCN(C)CC1,.,.,.,6,.,.

# Screening results from PubChem.
